ChEMBL document CHEMBL1141140, “Antifungal agents. 11. N-substituted derivatives of 1-[(aryl)(4-aryl-1H-pyrrol-3-yl)methyl]-1H-imidazole: synthesis, anti-Candida activity, and QSAR studies” (2005)
In brackets after ≈: the same amount, converted by molar mass.

Key:
Candida albicans [1] = assay: Ratio of the in vitro minimal inhibitory to that of bifonazole against Candida albicans (MIC(compound)/MIC(bifonazole)); format: functional
Summary of the method: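 Broth microdilution per NCCLS M27-A2 against 12 Candida albicans strains (AIDS oropharyngeal, HIV vulvovaginitis isolates, ATCC 24433 and 20891, lab strains 3153 and CA2). Inoculum ~10^4 cells/mL in RPMI 1640, pH 7.0; DMSO stocks 6.4 mg/mL, twofold dilutions 0.016–64 μg/mL; read at 24 h, 28 °C, no visible growth. Mean MIC over strains converted to μmol/mL, divided by bifonazole MIC.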

Candida albicans [2] = assay: In vitro minimal inhibitory concentration against Candida albicans with percentage of resistant strains %R = 50 (MIC > 64 ug/mL) at a range of 2-16 ug/mL; format: functional
Candida albicans [3] = assay: In vitro concentration causing 50% inhibition of Candida albicans with percentage of resistant strains %R = 50 (MIC > 64 ug/mL) at a range of 2-16 ug/mL; format: functional
Candida albicans [4] = assay: In vitro concentration causing 90% inhibition of Candida albicans with percentage of resistant strains %R = 50 (MIC > 64 ug/mL) at a range of 2-16 ug/mL; format: functional
Candida albicans [5] = assay: In vitro concentration causing 50% inhibition of Candida albicans with percentage of resistant strains %R = 33.3 (MIC > 64 ug/mL) at a range of 0.25-32 ug/mL
Candida albicans [6] = assay: In vitro concentration causing 90% inhibition of Candida albicans with percentage of resistant strains %R = 33.3 (MIC > 64 ug/mL) at a range of 0.25-32 ug/mL
Candida albicans [7] = assay: In vitro minimal inhibitory concentration against Candida albicans with percentage of resistant strains %R = 33.3 (MIC > 64 ug/mL) at a range of 0.25-32 ug/mL
Candida albicans [8] = assay: In vitro minimal inhibitory concentration against Candida albicans with percentage of resistant strains %R = 0 (MIC > 64 ug/mL) at a range of 0.062-0.5 ug/mL; format: functional
Candida albicans [9] = assay: In vitro concentration causing 50% inhibition of Candida albicans with percentage of resistant strains %R = 0 (MIC > 64 ug/mL) at a range of 0.062-0.5 ug/mL; format: functional
Candida albicans [10] = assay: In vitro concentration causing 90% inhibition of Candida albicans with percentage of resistant strains %R = 0 (MIC > 64 ug/mL) at a range of 0.062-0.5 ug/mL; format: functional
Candida albicans [11] = assay: In vitro minimal inhibitory concentration against Candida albicans with percentage of resistant strains %R = 0 (MIC > 64 ug/mL) at a range of 0.016-0.5 ug/mL; format: functional
Candida albicans [12] = assay: In vitro concentration causing 50% inhibition of Candida albicans with percentage of resistant strains %R = 0 (MIC > 64 ug/mL) at a range of 0.016-0.5 ug/mL; format: functional
Candida albicans [13] = assay: In vitro concentration causing 90% inhibition of Candida albicans with percentage of resistant strains %R = 0 (MIC > 64 ug/mL) at a range of 0.016-0.5 ug/mL; format: functional
Candida albicans [14] = assay: In vitro minimal inhibitory concentration against Candida albicans with percentage of resistant strains %R = 33.3 (MIC > 64 ug/mL) at a range of 0.065-4 ug/mL; format: functional
Candida albicans [15] = assay: In vitro concentration causing 50% inhibition of Candida albicans with percentage of resistant strains %R = 33.3 (MIC > 64 ug/mL) at a range of 0.065-4 ug/mL; format: functional
Candida albicans [16] = assay: In vitro concentration causing 90% inhibition of Candida albicans with percentage of resistant strains %R = 33.3 (MIC > 64 ug/mL) at a range of 0.065-4 ug/mL; format: functional
Candida albicans [17] = assay: In vitro minimal inhibitory concentration against Candida albicans with percentage of resistant strains %R = 16.6 (MIC > 64 ug/mL) at a range of 0.5-4 ug/mL; format: functional
Candida albicans [18] = assay: In vitro concentration causing 50% inhibition of Candida albicans with percentage of resistant strains %R = 16.6 (MIC > 64 ug/mL) at a range of 0.5-4 ug/mL; format: functional
Candida albicans [19] = assay: In vitro concentration causing 90% inhibition of Candida albicans with percentage of resistant strains %R = 16.6 (MIC > 64 ug/mL) at a range of 0.5-4 ug/mL; format: functional

Structure (SMILES) | Ratio (Candida albicans [1]) | further results
Fc1ccc(C(c2ccn(-c3ccc(F)cc3)c2)n2ccnc2)cc1 (stereo not given) | 1.4 | –
Clc1ccc(-c2cn(-c3ccccc3)cc2C(c2ccccc2)n2ccnc2)cc1 (stereo not given) | 1.5 | MIC (Candida albicans [2]): 7 µg/mL (≈ 17.1 µM); MIC50 (Candida albicans [3]): 4 µg/mL (≈ 9.76 µM); MIC90 (Candida albicans [4]): 16 µg/mL (≈ 39 µM)
COc1ccc(C(Cc2cccc(-n3cccc3)c2)n2ccnc2)cc1 (stereo not given) | 45 | –
Cc1ccc(C(c2ccn(-c3ccccc3)c2)n2ccnc2)cc1 (stereo not given) | 1.2 | –
Cn1cc(-c2ccccc2)c(C(c2ccc3ccccc3c2)n2ccnc2)c1 (stereo not given) | 63 | –
CCn1cc(-c2ccc(Cl)cc2)c(C(c2ccccc2)n2ccnc2)c1 (stereo not given) | 0.11 | MIC50 (Candida albicans [5]): 1 µg/mL (≈ 2.76 µM); MIC90 (Candida albicans [6]): 8 µg/mL (≈ 22.1 µM); MIC (Candida albicans [7]): 5.59 µg/mL (≈ 15.4 µM)
c1ccc(C(c2ccc(-n3cccc3)cc2)n2ccnc2)cc1 (stereo not given) | 6.8 | –
COc1ccc(C(Cc2cccc(Cl)c2)n2ccnc2)cc1 (stereo not given) | 44 | –
COc1ccc(C(Cc2ccccc2-n2cccc2)n2ccnc2)cc1 (stereo not given) | 7.8 | –
COc1ccc(C(Cc2ccccc2F)n2ccnc2)cc1 (stereo not given) | 49 | –
Cn1cc(-c2ccccc2)c(C(c2cccc3ccccc23)n2ccnc2)c1 (stereo not given) | 6 | –
CC(Cc1ccc(Cl)cc1Cl)n1ccnc1.COc1ccccc1 (stereo not given) | 1 | –
FC(F)(F)c1ccc(-c2c[nH]cc2C(c2ccc(Cl)cc2Cl)n2ccnc2)cc1 (stereo not given) | 2.2 | –
CC(C)=CCn1cc(-c2ccc(Cl)cc2)c(C(c2ccccc2)n2ccnc2)c1 (stereo not given) | 0.043 | MIC (Candida albicans [8]): 0.194 µg/mL (≈ 0.483 µM); MIC50 (Candida albicans [9]): 0.065 µg/mL (≈ 0.162 µM); MIC90 (Candida albicans [10]): 0.5 µg/mL (≈ 1.24 µM)
C=Cn1cc(-c2ccc(Cl)cc2)c(C(c2ccccc2)n2ccnc2)c1 (stereo not given) | 0.031 | MIC (Candida albicans [11]): 0.125 µg/mL (≈ 0.347 µM); MIC50 (Candida albicans [12]): 0.032 µg/mL (≈ 0.0889 µM); MIC90 (Candida albicans [13]): 0.25 µg/mL (≈ 0.695 µM)
Clc1ccc(-c2c[nH]cc2C(c2ccccc2)n2ccnc2)cc1 (stereo not given) | 0.66 | MIC (Candida albicans [14]): 2.5 µg/mL (≈ 7.49 µM); MIC50 (Candida albicans [15]): 0.125 µg/mL (≈ 0.374 µM); MIC90 (Candida albicans [16]): 4 µg/mL (≈ 12 µM)
c1ccc(-c2c[nH]cc2C(c2cccc3ccccc23)n2ccnc2)cc1 (stereo not given) | 1.7 | –
COC(=O)/C=C/n1cc(-c2ccc(Cl)cc2)c(C(c2ccccc2)n2ccnc2)c1 (stereo not given) | 0.34 | MIC (Candida albicans [17]): 1.62 µg/mL (≈ 3.88 µM); MIC50 (Candida albicans [18]): 2 µg/mL (≈ 4.79 µM); MIC90 (Candida albicans [19]): 4 µg/mL (≈ 9.57 µM)
CC(Cc1ccc(N)cc1)n1ccnc1.COc1ccccc1 (stereo not given) | 1.4 | –
C=CCn1cc(-c2ccc(Cl)cc2)c(C(c2ccccc2)n2ccnc2)c1 (stereo not given) | 0.019 | MIC (Candida albicans [11]): 0.082 µg/mL (≈ 0.219 µM); MIC50 (Candida albicans [12]): 0.016 µg/mL (≈ 0.0428 µM); MIC90 (Candida albicans [13]): 0.25 µg/mL (≈ 0.669 µM)
Oc1ccc(-c2c[nH]cc2C(c2ccc(Cl)cc2Cl)n2ccnc2)cc1 (stereo not given) | 26 | –
O=[N+]([O-])c1ccc(-c2c[nH]cc2C(c2ccc(Cl)cc2Cl)n2ccnc2)cc1 (stereo not given) | 4.5 | –
Cc1ccc(C(c2ccn(-c3ccc(F)cc3)c2)n2ccnc2)cc1 (stereo not given) | 3.1 | –
Clc1ccc(C(c2c[nH]cc2-c2ccc(-n3cccc3)cc2)n2ccnc2)c(Cl)c1 (stereo not given) | 1.3 | –
